The source of these data is ChEMBL document CHEMBL4406880, “Design, synthesis, and bioactivity of dihydropyrimidine derivatives as kinesin spindle protein inhibitors” (Bioorg Med Chem, 2019).

Holding throughout (format): functional
Experiment [1] has as its system HOP-92. In words: Growth inhibition of human HOP92 cells assessed as growth percentage at 10 uM incubated for 48 hrs by sulforhodamine B assay relative to control. The settings on record: HOP-92, 48 h, read-out: Activity. In a few lines:
(§1)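 NCI-60 one-dose screen. Cells in RPMI 1640 with 5% FBS and 2 mM L-glutamine, seeded at 5,000–40,000 cells/well according to doubling time, and preincubated overnight at 37 °C, 5% CO2. A time-zero plate was TCA-fixed at drug addition. Compound from DMSO stock, final 10 µM, 48 h; DMSO vehicle controls. Fixation with TCA, 10% final (16% for suspension cells). SRB stain, Tris solubilization, A515. Result given as % growth versus untreated cells.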
(Sulforhodamine B stains cellular protein and so reports cell mass.)

Experiment [2] relates to Malme-3M. In words: Growth inhibition of human MALME-3M cells assessed as growth percentage at 10 uM incubated for 48 hrs by sulforhodamine B assay relative to control. The settings on record: read-out: Activity. Summed up: as §1
For experiment [3], the system named is SK-MEL-2. In words: Growth inhibition of human SK-MEL-2 cells assessed as growth percentage at 10 uM incubated for 48 hrs by sulforhodamine B assay relative to control. To be noted: SK-MEL-2, 48 h, read-out: Activity. In a few lines:
(§2)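 NCI-60 single-dose screen. Cells were grown in RPMI 1640 with 5% FBS and 2 mM L-glutamine and plated at 5,000–40,000 cells/well. After an overnight preincubation at 37 °C in 5% CO2, compound was added at a final 10 µM from a DMSO stock, with DMSO/PBS controls. After 48 h, cells were TCA-fixed and stained with 0.4% SRB, and absorbance was read at 515 nm. Growth is given as a percentage of untreated control.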

In experiment [4] the test system is OVCAR-4. Put plainly: Growth inhibition of human OVCAR4 cells assessed as growth percentage at 10 uM incubated for 48 hrs by sulforhodamine B assay relative to control. The settings on record: OVCAR-4, 48 h, read-out: Activity. Summed up: as §1
Experiment [5] deals with A498. Put plainly: Growth inhibition of human A498 cells assessed as growth percentage at 10 uM incubated for 48 hrs by sulforhodamine B assay relative to control. To be noted: A498, 48 h, read-out: Activity. In a few lines: (§3)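 NCI-60 one-dose screen: cells in RPMI 1640 with 5% FBS and 2 mM L-glutamine, plated at 5,000–40,000 cells/well and preincubated 24 h at 37 °C, 5% CO2. Compound is added from a DMSO stock to a final 10 µM and incubated 48 h. Cells are TCA-fixed and stained with sulforhodamine B, read at 515 nm. Output is % growth versus untreated control, with a time-zero plate.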

Experiment [6] has as its system OVCAR-5. Put plainly: Growth inhibition of human OVCAR5 cells assessed as growth percentage at 10 uM incubated for 48 hrs by sulforhodamine B assay relative to control. To be noted: OVCAR-5, 48 h, read-out: Activity. Summed up:
as §2

The subject of experiment [7] is NCI-H23. In words: Growth inhibition of human NCI-H23 cells assessed as growth percentage at 10 uM incubated for 48 hrs by sulforhodamine B assay relative to control. To be noted: NCI-H23, 48 h, read-out: Activity. Summed up:
as §1

Experiment [8] concerns SF-268. Put plainly: Growth inhibition of human SF268 cells assessed as growth percentage at 10 uM incubated for 48 hrs by sulforhodamine B assay relative to control. The settings on record: SF-268, 48 h, read-out: Activity. Summed up:
as §2

In experiment [9] the test system is CAKI-1. Put plainly: Growth inhibition of human Caki1 cells assessed as growth percentage at 10 uM incubated for 48 hrs by sulforhodamine B assay relative to control. The settings on record: CAKI-1, 48 h, read-out: Activity. In a few lines:
as §3

The structures appear in SMILES notation.

Regarding `O=C1C2=C(NC(=S)NC2c2ccc3c(c2)OCO3)c2ccccc21` (racemic), the growth at 10 µM in [1] turned out to be 95%; in [2], 106%; in experiment [3] it was 105%; in experiment [4] it was 102%; in experiment [5], 109%; in [6], 106%. The values for the growth at 10 µM in experiment [7], in experiment [8] and in experiment [9] were 98.5%, 91.8% and 87.4%, respectively.
In the case of `COCCOC(=O)C1=C(C)NC(=O)NC1c1ccc2c(c1)OCO2` (racemic), the growth at 10 µM in [1] was 112%; in experiment [2], 99.8%; in experiment [3], 104%; in [4], 94.4%; in experiment [5] it was 87%; in experiment [6] it was 101%. The values for the growth at 10 µM in experiment [7], in experiment [8] and in [9] were 92%, 98% and 90.4%, respectively.
For `CC(=O)N1C(=S)NC(C)=C(C(=O)OCC(C)C)C1c1ccc2c(c1)OCO2` (racemic), the growth at 10 µM in experiment [1] was 80.6%; in experiment [2], 108%; in [3] it was 102%; in [4], 79.6%; in [5] it was 104%; in experiment [6] it was 99.4%. For the same compound, the growth at 10 µM in [7] turned out to be 97.1%; in experiment [8], 100%; in [9], 96.2%.
Consider `CC(=O)N1C(=S)NC(C)=C(C(=O)OC(C)C)C1c1ccc2c(c1)OCO2` (racemic), for which the growth at 10 µM in [1] was determined as 78.1%; in [2] it was 98.4%; in experiment [3], 110%; in [4], 100%; in experiment [5] it was 114%; in [6], 107%. In addition, the growth at 10 µM was 100% in experiment [7], 100% in [8] and 97.2% in experiment [9].
`COCCOC(=O)C1=C(C)NC(=S)N(C(C)=O)C1c1ccc2c(c1)OCO2` (racemic): the growth at 10 µM in experiment [1] turned out to be 85.4%; in experiment [2], 88.6%; in [3], 108%; in experiment [4] it was 87.6%; in [5], 85.3%; in experiment [6], 102%. For the same compound, the figures for the growth at 10 µM in experiment [7], in experiment [8] and in experiment [9] were 99.1%, 98.4% and 97.4%, respectively.
With `CC1=C(C(=O)OCC(C)C)C(c2ccc3c(c2)OCO3)NC(=S)N1` (racemic), the growth at 10 µM in experiment [1] turned out to be 103%; in experiment [2] it was 105%; in experiment [3], 101%; in experiment [4] it was 103%; in experiment [5], 121%; in [6], 105%. The values for the growth at 10 µM in experiment [7], in experiment [8] and in [9] were 99.5%, 97.8% and 86.6%, respectively.
As to `CC1=C(C(=O)OC(C)C)C(c2ccc3c(c2)OCO3)NC(=S)N1` (racemic), the growth at 10 µM in experiment [1] stood at 96.6%; in [2], 95.9%; in experiment [3], 102%; in experiment [4], 98.4%; in experiment [5], 109%; in experiment [6] it was 105%. Moreover, the growth at 10 µM worked out at 99.2% in [7], 103% in [8] and 93.8% in experiment [9].
In the case of `CC(=O)C1=C(C)NC(=O)NC1c1ccc2c(c1)OCO2` (racemic), the growth at 10 µM in experiment [1] turned out to be 102%; in experiment [2] it was 104%; in experiment [3], 110%; in experiment [4], 108%; in [5] it was 120%; in experiment [6], 102%. Besides, the figures for the growth at 10 µM in experiment [7], in experiment [8] and in experiment [9] were 101%, 107% and 91.4%, respectively.
As to `CC1=C(C(=O)OCC(C)C)C(c2ccc3c(c2)OCO3)NC(=O)N1` (racemic), the growth at 10 µM in [1] turned out to be 102%; in experiment [2], 99.8%; in experiment [3], 104%; in [4], 104%; in [5], 121%; in experiment [6], 104%. The growth at 10 µM in [7] amounted to 102%; in [8], 101%; in [9], 96.3%.
Regarding `CC1=C(C(=O)c2ccccc2)C(c2ccc3c(c2)OCO3)NC(=O)N1` (racemic), the growth at 10 µM in experiment [1] came out at 92.4%; in experiment [2], 91.7%; in experiment [3], 105%; in experiment [4] it was 99.9%; in experiment [6] it was 106%; in experiment [7], 107%. The growth at 10 µM in [8] was determined as 100%; in [9] it was 91.1%.
Regarding `CC1=C(C(=O)OCc2ccccc2)C(c2ccc3c(c2)OCO3)NC(=S)N1` (racemic), the growth at 10 µM was 99% in experiment [1]; 115% in experiment [2]; 96.7% in experiment [3]; 84.5% in experiment [4]; 72.8% in experiment [5]; 100% in experiment [6]. Also, the results for the growth at 10 µM in experiment [7], in [8] and in [9] were 94.5%, 97.3% and 81.8%, respectively.
In the case of `COCCOC(=O)C1=C(C)NC(=S)NC1c1ccc2c(c1)OCO2` (racemic), the growth at 10 µM in experiment [1] was found to be 108%; in [2], 108%; in [3] it was 93%; in [4], 103%; in experiment [5], 96.1%; in experiment [6], 109%. Further, the growth at 10 µM was 96.2% in experiment [7], 97.4% in experiment [8] and 99.8% in experiment [9].
As to `CC1=C(C(=O)OC(C)C)C(c2ccc3c(c2)OCO3)NC(=O)N1` (racemic), the growth at 10 µM in [1] was found to be 111%; in experiment [2] it was 99.6%; in experiment [3] it was 108%; in experiment [4] it was 103%; in [5], 104%; in [6], 103%. In addition, the growth at 10 µM in experiment [7] stood at 98.8%; in [8] it was 104%; in [9], 93.9%.
Take `O=C1NC2=C(C(=O)c3ccccc32)C(c2ccc3c(c2)OCO3)N1` (racemic): the growth at 10 µM in experiment [1] came out at 99%; in [2], 106%; in experiment [3], 108%; in [4], 116%; in [5], 112%; in [6], 105%. Moreover, the growth at 10 µM in experiment [7] was 104%; in experiment [8] it was 97.4%; in [9] it was 90.9%.
Consider `CC(=O)C1=C(C)NC(=S)NC1c1ccc2c(c1)OCO2` (racemic), for which the growth at 10 µM was 92.5% in experiment [1]; 108% in experiment [2]; 106% in [3]; 103% in experiment [4]; 115% in [5]; 101% in experiment [6]. Besides, the growth at 10 µM in experiment [7] was 107%; in experiment [8] it was 100%; in experiment [9], 91.9%.
Regarding `CC1=C(C(=O)OCc2ccccc2)C(c2ccc3c(c2)OCO3)NC(=O)N1` (racemic), the growth at 10 µM in experiment [1] came to 92.3%; in experiment [2] it was 101%; in experiment [3], 101%; in experiment [4], 91%; in experiment [5], 105%; in [6], 106%. In addition, the growth at 10 µM in experiment [7] came out at 101%; in experiment [8], 99.8%; in experiment [9] it was 89.5%.
